# Compound activity: PubChem BioAssay, several laboratories
# The sample as a whole holds a higher share of hits than the screen did.
# Jurkat NFkB inh: inhibitors of the PMA/ionomycin-induced NF-kB reporter in Jurkat cells; AID 435003; hit rate 0.53% among 330,000; inhibition, % at 4 µM; PMA/ionomycin-induced NF-kB luciferase reporter, luminescence; in the data active = inhibition above about 50%
# 697 NFkB inh: inhibitors of the PMA/ionomycin-induced NF-kB reporter in 697 B cells; 697 B-cell NF-kB luciferase reporter, 16 h; inhibition, % at 4 µM; hit rate 0.33% among 330,000; in the data active = inhibition above about 35%
# CHOP UPR activ: activators of apoptotic arm of unfolded protein response (CHOP) | hit rate 0.34% among 330,000 | CHO-CHOP luciferase reporter, UPR activation, luminescence; percent of tunicamycin response over DMSO baseline | activation, % at 10 µM;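 active = at 10 µM dose, activation of 40% or more, normalized to positive control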;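 note: 100% = tunicamycin at 10 µg/mL and 0% = DMSO alone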
#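 System: CHO-CHOP luciferase reporter cell line; amount: 500 cells/well; buffer or medium: F12 medium containing 10% fetal bovine serum; incubation: 6 h compound exposure at 37 °C after overnight seeding; measured by: luciferase luminescence after 10 min with Steady-Glo reagent; evaluation: % reporter activation, DMSO baseline versus tunicamycin full activation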
# XBP1 UPR activ: activators of adaptive arm of unfolded protein response (XBP1) | CHO-XBP1 luciferase reporter, IRE1-XBP1 UPR activation, luminescence; percent of tunicamycin response, DMSO as zero | activation, % at 20 µM | hit rate 0.33% among 330,000;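 active = versus positive control, 20 µM dose yields 30% or more activation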;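 note: 100% = tunicamycin at 10 µg/mL and 0% = DMSO only wells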
#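 Material: CHO cell line with stable XBP1 luciferase reporter; schedule: 16-18 h cell attachment at 37 °C, then 6 h compound exposure; signal: glow luminescence from Steady-Glo reagent; medium: serum-containing F12 medium, 10% FBS; benchmarks: tunicamycin 10 µg/mL and vehicle-only wells; read-out: percent activation relative to tunicamycin reference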
# CHOP inhibitor: inhibitors of CHOP induction in ER stress response; hit rate 3.8% among 220,000; CHO-K1 CHOP-promoter luciferase, tunicamycin-induced, 15-18 h; AID 2732; inhibition, % at 10 µM;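 active = compounds that reduced the stress-induced luciferase reporter signal by more than about 70% of percent inhibition, limit read from the data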;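 note: 0% = tunicamycin plus vehicle and 100% = wells without tunicamycin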
# UPR CHOP confirm: apoptotic UPR (CHOP) activation, confirmed; shares compounds with CHOP UPR activ; CHO-CHOP cells, CHOP-luciferase reporter luminescence; percent of tunicamycin response, DMSO as zero; activation, % at 10 µM; hit rate 64% among 1,000; AID 463112; in the data active = activation above about 33%;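 note: 0% = DMSO wells and 100% = tunicamycin 10 µg/mL wells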
# Active calls of the source: *; · = no result given.
SMILES,Jurkat NFkB inh,697 NFkB inh,CHOP UPR activ,XBP1 UPR activ,CHOP inhibitor,UPR CHOP confirm
Cc1cc(C)n(-c2nc(NC(C)(C)C)nc(NC(C)(C)C)n2)n1,17,-15,108*,9,78*,45*
CN(C)S(=O)(=O)c1cccc(C(=O)NCCOC(=O)c2cc(F)c(F)cc2Cl)c1,-5,5,2,-5,·,·
Cc1ccc(C2=NC3(CCCCC3)N=C2SCC(=O)Nc2ccc3c(c2)OCCO3)cc1,1,8,1,-1,36,·
O=C(c1cccs1)N(C(=O)c1cccs1)c1ccc(Br)cn1,-100,-127,98*,86*,41,59*
CC(=O)c1ccc(NC(=O)c2ccc(-n3cnnn3)cc2)cc1,-20,-6,0,2,·,·
O=C(NNC(=O)c1csc(N2CCOCC2)n1)c1cccnc1,1,18,1,-1,·,·
CCOC(=O)C(CC)(CC)C(=O)/C=C/c1cccc(Br)c1,-8,-20,54*,3,·,70*
Cc1cc2nc(-c3ccc(SCC(=O)Nc4ccc5c(c4)OCCO5)nc3)[nH]c2cc1C,-121,-34,3,1,-45,·
COc1ccc(OC)c(C(=O)c2ccc(C(=O)Nc3ccc(NC(C)=O)cc3)cc2)c1,-11,-26,0,-4,·,·
COc1ccc(OC)c(/C=N/N(CCC#N)C2=NS(=O)(=O)c3ccccc32)c1,-5,-3,8,0,·,·
O=C(COc1ccc(Br)cc1)NCC1COc2ccccc2O1 (configuration not stated),6,12,-1,-2,·,·
CCOc1ccc(NC(=O)c2ccc3c(c2)OCCO3)cc1S(=O)(=O)N(CC)CC,-13,12,0,1,·,·
O=C(Nc1ccc(S(=O)(=O)N2CCOCC2)cc1)c1ccc([N+](=O)[O-])o1,11,-42,139*,-1,-89,98*
Cc1ccc(S(=O)(=O)NCCCN2CCCC2)cc1,-11,4,2,4,·,·
O=C(N/N=C/c1cccc2cccnc12)c1ccccc1O,49,-94,347*,3,46,559*
O=C(NCc1cccs1)C1CCCN1C(=O)Nc1ccccc1Cl (configuration not stated),14,4,-1,-2,·,·
CC(=O)Nc1sc(N/N=C\c2ccc(O)cc2)nc1-c1cccs1,-8,2,4,-3,-26,·
O=C(Nc1ccc(N2CCOCC2)cc1)C1CC(=O)N(c2ccc(F)cc2)C1 (configuration not stated),-3,4,0,3,6,·
COC(=O)CCNC(=O)c1nn(Cc2ccccc2)c(=O)c2ccccc12,-6,11,2,1,·,·
Cc1ccc(CS(=O)(=O)c2ncc(Cl)c(C(=O)Nc3nnc(C(C)C)s3)n2)cc1,22,-50,92*,-7,·,38*
COc1cccc(N=Cc2c(O)c3ccccc3oc2=O)c1,12,11,101*,108*,·,52*
O=C(Nc1ccc(S(=O)(=O)N2CCCC2)cc1)c1ccc([N+](=O)[O-])o1,-2,4,47*,-3,·,91*
CCN(CC(=O)Nc1ccc2c(c1)OCCO2)C(=O)C(C)Oc1ccc(Cl)cc1 (configuration not stated),4,14,1,-1,·,·
COc1ccccc1/C=C1\SC(=S)N(CCC(=O)Nc2ccc(C(=O)O)c(O)c2)C1=O,2,17,0,-1,·,·
O=C(CCl)Nc1cccc(S(=O)(=O)NC2=NCCCCC2)c1,9,-12,167*,20,·,81*
SMILES,Jurkat NFkB inh,697 NFkB inh,CHOP UPR activ,XBP1 UPR activ,CHOP inhibitor,UPR CHOP confirm
Cc1ccc(NC(=O)CN2C(=O)NC(C)(C3CC3)C2=O)c(C)c1 (configuration not stated),3,15,70*,-2,·,-1
O=C(Nc1ccc2c(c1)OCO2)c1c[nH]c(=O)n(-c2ccc(F)cc2)c1=O,-8,-18,6,-2,·,·
COc1cc(/C=C/C(=O)N2C(=O)c3cccc(N)c3C2=O)cc(OC)c1OC,32,-49,68*,4,94*,53*
COC(=O)c1ccc(C)c(NC(=O)C(CCSC)NC(=O)c2cc(OC)c(OC)c(OC)c2)c1 (configuration not stated),-4,15,0,-6,·,·
O=C(N/N=C/c1ccccn1)c1cc(-c2ccc(Cl)cc2)nc2ccccc12,38,-67,264*,-2,83*,290*
c1cn2cc(-c3ccc4c(c3)OCO4)nc2s1,-138,-135,1,-1,7,·
O=[N+]([O-])c1ccc(C=Nc2ccc(Cl)c([N+](=O)[O-])c2)s1,2,7,61*,-3,-25,49*
CCc1ccc(NC2=CC(=O)C(=O)c3ccccc32)cc1,-11,-62,62*,13,·,20
COc1ccc(OC)c(/C=C/C(=O)N2C(=O)c3cccc(N)c3C2=O)c1,21,-4,53*,2,90*,62*
COc1cc(/C=C2\C(=O)ON=C2c2ccc(Cl)cc2)ccc1O,-5,-13,180*,0,·,143*
COc1ccc(C(=O)NNC(=O)c2cccc(F)c2)cc1,-68,-55,3,-1,0,·
O=C(/C=C/c1cccnc1)c1ccc(NC(=O)c2cccc(Br)c2)cc1,-7,-14,91*,10,-47,197*
COc1c(Cl)cc(Cl)cc1/C=C/C(=O)c1ccc(NC(=O)c2cccs2)cc1,-24,-70,55*,12,-116,247*
S=C(Nc1ccccc1)Nc1nccs1,-51,-70,104*,20,-213,60*
Fc1ccc(NC(=S)Nc2nccs2)cc1,-55,-77,75*,9,-217,80*
Oc1c(N=Nc2ccccn2)ccc2ccccc12,47,-184,276*,-2,80*,211*
O=Cc1ccc(OCC(=O)N2CCOCC2)cc1,-21,-2,-2,-3,-31,·
COc1cc(-c2nnc(NC(=O)CS(=O)(=O)c3ccc(C)cc3)o2)cc(OC)c1OC,17,15,0,-1,·,·
Oc1ccc(/C=N/Nc2ccnc3cc(Cl)ccc23)cc1O,-14,-42,193*,20,43,151*
COc1cccc(NC(=O)Cn2c(=O)n(CCC(=O)NC3CCN(Cc4ccccc4)CC3)c(=O)c3ccccc32)c1,-7,3,-1,-2,10,·
COc1ccc(C(=O)C(CN2CCCC2)c2ccccc2)cc1 (configuration not stated),11,-67,66*,1,-54,39*
COc1ccc(-n2nc(C#N)c(Cl)cc2=O)cc1,21,4,149*,-6,101*,73*
COC(=O)Oc1ccc(/C=C/C(=O)OC(C)C)cc1OC(=O)OC,24,-148,131*,14,1,61*
O=C(CNC(=O)c1ccc(Br)o1)NCC1CCCCC1,-10,3,-1,2,·,·
